For the first data set, the system named is U-87 MG. Briefly: Cytotoxicity in human U87 cells assessed as reduction in cell viability incubated for 72 hrs by SRB assay. The format is functional, cell-based, U-87MG ATCC.
Settings: not given; call rule not given here
In outline:
(§1)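 SRB assay of cell viability in human cancer lines (HeLa, KB, A549, U87, HepG2) and normal dermal fibroblasts (HDF). IC50 values are […] of three independent experiments.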
Background: In SRB staining, fixed cells bind dye roughly in proportion to their protein.
As usually defined, the IC50 is the point on the concentration scale where inhibition reaches its midpoint. For the compound `Nc1ccn([C@@H]2O[C@H](CO)[C@@H](O)C2(F)F)c(=O)n1` [GEMCITABINE], the IC50 was 5.21 µM.
With `Cc1cn([C@H]2C[C@H](N=[N+]=[N-])[C@@H](CO)O2)c(=O)[nH]c1=O` [ZIDOVUDINE], the IC50 was determined as 11.9 µM.

The next data set concerns KB. Briefly: Cytotoxicity in human KB cells assessed as reduction in cell viability incubated for 72 hrs by SRB assay. It counts as functional, cell-based.
Settings: not given
In outline:
as §1
For the compound `Nc1ccn([C@@H]2O[C@H](CO)[C@@H](O)C2(F)F)c(=O)n1` [GEMCITABINE], the IC50 was 8.21 µM.
For `Cc1cn([C@H]2C[C@H](N=[N+]=[N-])[C@@H](CO)O2)c(=O)[nH]c1=O` [ZIDOVUDINE], the half-inhibitory concentration (IC50) was 9.77 µM.

Tested on in a further data set: not listed separately
Briefly: Selectivity index, ratio of IC50 for cytotoxicity in human NHDF cells to IC50 for cytotoxicity in human HeLa cells.
Settings: not given
In short, it runs like this: (§2)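 Selectivity index is the IC50 in normal HDF fibroblasts divided by the IC50 in the given cancer line.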
`Nc1ccn([C@@H]2O[C@H](CO)[C@@H](O)C2(F)F)c(=O)n1` [GEMCITABINE]: the “Ratio IC50” value came out at 2.07.
As for `Cc1cn([C@H]2C[C@H](N=[N+]=[N-])[C@@H](CO)O2)c(=O)[nH]c1=O` [ZIDOVUDINE], the “Ratio IC50” value is reported as 1.34.

Tested on in the next data set: not listed separately
Briefly: Selectivity index, ratio of IC50 for cytotoxicity in human NHDF cells to IC50 for cytotoxicity in human A549 cells.
Settings: not given
In outline: as §2
Turning to `Nc1ccn([C@@H]2O[C@H](CO)[C@@H](O)C2(F)F)c(=O)n1` [GEMCITABINE], the “Ratio IC50” value was determined as 3.85.
Still for that read-out and setting: the same measure for `Cc1cn([C@H]2C[C@H](N=[N+]=[N-])[C@@H](CO)O2)c(=O)[nH]c1=O` [ZIDOVUDINE]: 1.22.

Tested on in another data set: not listed separately
Briefly: Selectivity index, ratio of IC50 for cytotoxicity in human NHDF cells to IC50 for cytotoxicity in human U87 cells.
Settings: not given
In short, it runs like this:
as §2
On to `Nc1ccn([C@@H]2O[C@H](CO)[C@@H](O)C2(F)F)c(=O)n1` [GEMCITABINE], for which the “Ratio IC50” value came out at 3.73.
In the case of `Cc1cn([C@H]2C[C@H](N=[N+]=[N-])[C@@H](CO)O2)c(=O)[nH]c1=O` [ZIDOVUDINE], the “Ratio IC50” value came to 1.21.

For another data set, the system named is A549. Briefly: Cytotoxicity in human A549 cells assessed as reduction in cell viability incubated for 72 hrs by SRB assay. The format is functional, cell-based. Conditions: A549, 72 h. In short, it runs like this: as §1
Regarding `Nc1ccn([C@@H]2O[C@H](CO)[C@@H](O)C2(F)F)c(=O)n1` [GEMCITABINE], the IC50 came out at 5.05 µM.
Still for that read-out and setting: then `Cc1cn([C@H]2C[C@H](N=[N+]=[N-])[C@@H](CO)O2)c(=O)[nH]c1=O` [ZIDOVUDINE], with 11.9 µM.

Tested on in another data set: not listed separately
Briefly: Selectivity index, ratio of IC50 for cytotoxicity in human NHDF cells to IC50 for cytotoxicity in human KB cells.
Settings: not given
In short, it runs like this: as §2
`Nc1ccn([C@@H]2O[C@H](CO)[C@@H](O)C2(F)F)c(=O)n1` [GEMCITABINE]: the “Ratio IC50” value is 2.37.
As for `Cc1cn([C@H]2C[C@H](N=[N+]=[N-])[C@@H](CO)O2)c(=O)[nH]c1=O` [ZIDOVUDINE], the “Ratio IC50” value turned out to be 1.48.

Tested on in another data set: not listed separately
Briefly: Selectivity index, ratio of IC50 for cytotoxicity in human NHDF cells to IC50 for cytotoxicity in human HepG2 cells.
Settings: not given
In outline:
as §2
On to `Nc1ccn([C@@H]2O[C@H](CO)[C@@H](O)C2(F)F)c(=O)n1` [GEMCITABINE], for which the “Ratio IC50” value stood at 3.97.
As for `Cc1cn([C@H]2C[C@H](N=[N+]=[N-])[C@@H](CO)O2)c(=O)[nH]c1=O` [ZIDOVUDINE], the “Ratio IC50” value was determined as 1.11.

The next data set concerns NHDF. Briefly: Cytotoxicity in human NHDF cells assessed as reduction in cell viability incubated for 72 hrs by SRB assay. It counts as cell-based.
Settings: not given
In outline: as §1
`Nc1ccn([C@@H]2O[C@H](CO)[C@@H](O)C2(F)F)c(=O)n1` [GEMCITABINE]: the IC50 is 19.4 µM.
On the same count and under the same terms, the same measure for `Cc1cn([C@H]2C[C@H](N=[N+]=[N-])[C@@H](CO)O2)c(=O)[nH]c1=O` [ZIDOVUDINE]: 14.4 µM.

Tested on in the next data set: not listed separately
Briefly: Drug level in human HeLa cells treated with 1-(3'-Deoxythymidin-3'-yl)-4-[methyloxycarbonyl-(2'-deoxy-2',2'-difluorocytidin-4N-yl)]-1H-1,2,3-triazole assessed as compound release incubated for 12 hrs by HPLC/MS method. It counts as ADME, cell-based.
Settings: not given
In short, it runs like this: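 HeLa cells were incubated with the dimer at 37 °C for 12 h. Cell lysate was analysed by HPLC/MS for released gemcitabine, the deamination product dFdU and the thymidine-triazole fragment. A separately synthesized sample of the thymidine-triazole fragment was used as the reference.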
With `Cc1cn([C@H]2C[C@H](n3cc(CO)nn3)[C@@H](CO)O2)c(=O)[nH]c1=O`, the Drug uptake entry is “Active”.
As for `Nc1ccn([C@@H]2O[C@H](CO)[C@@H](O)C2(F)F)c(=O)n1` [GEMCITABINE], the Drug uptake entry was “Active”.

The next data set concerns HepG2. Briefly: Cytotoxicity in human HepG2 cells assessed as reduction in cell viability incubated for 72 hrs by SRB assay. The conditions noted are these: HepG2, 72 h. It counts as functional, cell-based. In short, it runs like this:
as §1
Take `Nc1ccn([C@@H]2O[C@H](CO)[C@@H](O)C2(F)F)c(=O)n1` [GEMCITABINE]: the IC50 was 4.9 µM.
Same read-out and setting: then `Cc1cn([C@H]2C[C@H](N=[N+]=[N-])[C@@H](CO)O2)c(=O)[nH]c1=O` [ZIDOVUDINE], with 13 µM.

In the next data set the test system is HeLa. Briefly: Cytotoxicity in human HeLa cells assessed as reduction in cell viability incubated for 72 hrs by SRB assay. It counts as functional, cell-based.
Settings: not given
In short, it runs like this: as §1
Turning to `Nc1ccn([C@@H]2O[C@H](CO)[C@@H](O)C2(F)F)c(=O)n1` [GEMCITABINE], the IC50 turned out to be 9.42 µM.
Consider `Cc1cn([C@H]2C[C@H](N=[N+]=[N-])[C@@H](CO)O2)c(=O)[nH]c1=O` [ZIDOVUDINE], for which the IC50 stood at 10.8 µM.

For the origin of these results see ChEMBL document CHEMBL4385668, “Synthesis and in vitro anticancer activity of new gemcitabine-nucleoside analogue dimers containing methyltriazole or ester-methyltriazole linker” (Bioorg Med Chem Lett, 2019).
